ChEMBL document CHEMBL5532693, “Design, synthesis and antimycobacterial activity of imidazo[1,5-a]quinolines and their zinc-complexes” (RSC Med Chem, 2024)
Values after ≈ are worked out from the molar mass of the structure shown.

Columns and labels:
[1] = system: Mycobacterium tuberculosis; assay: Antibacterial activity against Mycobacterium tuberculosis; assay type: functional
Calu-3 = assay: Cytotoxicity against human Calu-3 cells assessed as reduction in cell viability at 100 uM incubated for 48 hrs by CellTiter-Glo Luminescent Cell Viability assay; assay type: toxicity, cell-based; settings: calu-3, 48 h
Method in brief: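 Confluent Calu-3 cells in DMEM/F-12 GlutaMAX with 10% FCS and 1% penicillin/streptomycin, 37°C, 5% CO2. Compounds were dissolved in DMSO (10 mM stocks) and tested once at 100 μM final with 1% DMSO, in triplicate, for 48 h. ATP luminescence was normalized to the DMSO control (100%). Viability below 80% was classed as cytotoxic. Ionomycin 100 μM served as positive control.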

[2] = system: Mycobacterium tuberculosis; assay: Antibacterial activity against Mycobacterium tuberculosis H37Ra assessed as inhibition of bacterial growth incubated for 7 days by BacTiter-Glo reagent based assay; assay type: functional
Method in brief: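 M. tuberculosis H37Ra pre-grown 14 days in 7H9 with palmitic acid, casitone, BSA, catalase and 0.2% glycerol (37°C, 180 rpm, 85% rH). Diluted to McFarland 1, then to 1 × 10⁶ cells/mL. Compounds were in DMSO. Plates were held 7 days microaerophilic at 37°C/5% CO₂, with ATP luminescence read-out. MIC was the lowest concentration giving ≥85% inhibition versus blank-normalised untreated growth.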

Compound	MIC [1] [µM]	Activity (Calu-3)	other results
CCc1cc(C(N)=S)ccn1 [ETHIONAMIDE]	10 (≈ 1.66 µg/mL)		
c1ccc(-c2ccc(-c3nc(-c4ccccc4)n4c3ccc3ccccc34)nc2)cc1		Non-Toxic	
c1ccc(-c2nc(-c3ccccn3)c3ccc4ccccc4n23)cc1		Toxic	
c1ccc(-c2nc(-c3cccc4ccccc34)n3c2ccc2ccccc23)nc1		Toxic	MIC ([2]; 168 h, time 7 day): 1 µM (≈ 0.371 µg/mL)
c1ccc(-c2nc(-c3cc4ccccc4cn3)c3ccc4ccccc4n23)cc1		Non-Toxic	MIC ([2]; 168 h, time 7 day): 0.5 µM (≈ 0.186 µg/mL)
NNC(=O)c1ccncc1 [ISONIAZID]	0.3 (≈ 0.0411 µg/mL)		
C[C@H]1COc2c(N3CCN(C)CC3)c(F)cc3c(=O)c(C(=O)O)cn1c23 [LEVOFLOXACIN ANHYDROUS]	0.8 (≈ 0.289 µg/mL)		
CN(C)c1ccccc1-c1nc(-c2ccccc2)n2c1ccc1ccccc12		Toxic	
CC[C@@H](CO)NCCN[C@@H](CC)CO [ETHAMBUTOL]	0.3 (≈ 0.0613 µg/mL)		
GENTAMICIN			MIC ([2]; time 7.0 day): 4 µM
COc1ccccc1-c1nc(-c2ccccc2)n2c1ccc1ccccc12		Non-Toxic	
c1ccc(-c2nc(-c3ncccn3)c3ccc4ccccc4n23)cc1		Toxic	
c1ccc(-c2nc(-c3ccccc3)n3c2ccc2ccccc23)cc1		Non-Toxic	
c1ccc(N(c2ccccc2)c2nc(-c3ccccn3)c3ccc4ccccc4n23)cc1		Non-Toxic	
NCC[C@H](O)C(=O)N[C@@H]1C[C@H](N)[C@@H](O[C@H]2O[C@H](CN)[C@@H](O)[C@H](O)[C@H]2O)[C@H](O)[C@H]1O[C@H]1O[C@H](CO)[C@@H](O)[C@H](N)[C@H]1O [AMIKACIN]	0.4 (≈ 0.234 µg/mL)		
c1ccc(-c2nc(-c3cccs3)c3ccc4ccccc4n23)cc1		Non-Toxic	
c1ccc(-c2nc(-c3ccccn3)n3c2ccc2ccccc23)cc1		Toxic	MIC ([2]; 168 h, time 7 day): 25 µM (≈ 8.03 µg/mL)
COc1nc2ccc(Br)cc2cc1[C@@H](c1ccccc1)[C@@](O)(CCN(C)C)c1cccc2ccccc12 [BEDAQUILINE]	0.03 (≈ 0.0167 µg/mL)		
c1ccc(-c2nc(-c3ccccn3)n3c2ccc2ccccc23)nc1		Non-Toxic	MIC ([2]; 168 h, time 7 day): 6 µM (≈ 1.93 µg/mL)
